Results on 97 molecules are retold here after ChEMBL document CHEMBL4513216, “Probing the Open Global Health Chemical Diversity Library for Multistage-Active Starting Points for Next-Generation Antimalarials” (ACS Infect Dis, 2020).

Structures are written as SMILES.

The data set is described as follows: Toxicity liver stage against HepG2, at 10uM. The settings on record: human, HepG2-A16-CD81EGFP cells; read-out: INHIBITION
Details: test concentration 10 uM, cell line HepG2-A16-CD81EGFP. The format is cell-based. In outline: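 Uninfected HepG2-A16-CD81EGFP cells, 3 × 10^3 per well, 1536-well, plated on prespotted compound at 10 μM final, parasite-free screening media added to match infected plates; puromycin 10 μM positive, DMSO 0.5% negative; run in parallel with 48 h PbLuc assay at 37 °C, 5% CO2; viability by CellTiter-Glo luminescence, normalized to controls.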
As for `Cc1c(Cl)cccc1NC(=O)c1nc[nH]n1`, the cytotoxicity at 10 µM was -7.93%.

On to `CS(=O)(=O)c1ccc(O[C@H]2COCCN(C(=O)c3ccno3)C2)cc1`, for which the cytotoxicity at 10 µM worked out at 0.0962%.

On to `N#Cc1cccc(C(=O)Nc2ccc([C@@H](O)[C@H]3COCC(=O)N3)cc2)c1`, for which the cytotoxicity at 10 µM is -4.25%.

For the molecule `O=C(c1cc(CC2(NC3CCCCC3)COC2)no1)N1CCCCC1`, the cytotoxicity at 10 µM was 7.65%.

As to `CCCNC(=O)CCC(=O)n1nc(C)c2ccccc21`, the cytotoxicity at 10 µM amounted to 1.23%.

For the molecule `CC(C)c1sc(Cl)nc1C(=O)N1CCN(c2ccccc2)CC1`, the cytotoxicity at 10 µM was -87.6%.

For the molecule `O=c1[nH]c2c(-c3ccccn3)nsc2c(=O)n1CC1CCCO1` (configuration not stated), the cytotoxicity at 10 µM came to 9.26%.

Take `COc1cc(N2C[C@H]3CN(C(=O)c4cnccn4)C[C@H]3C2)ncn1`: the cytotoxicity at 10 µM is -141%.

With `COc1nn(C)c2c1CCCN(S(=O)(=O)c1cccs1)C2`, the cytotoxicity at 10 µM is -112%.

For the molecule `O=C(c1ccoc1)N1CCC2(C1)CN(c1ncc(F)cn1)C2`, the cytotoxicity at 10 µM is -0.472%.

Take `Cc1ccc(CN2CC[C@H]3OCC[C@@H](C(=O)NCC4CC4)[C@@H]3C2)o1`: the cytotoxicity at 10 µM turned out to be 0.951%.

Regarding `CCNC(=O)N1CCC2(C1)c1ccccc1S(=O)(=O)N2CCOC` (configuration not stated), the cytotoxicity at 10 µM is -151%.

For `CCN1C[C@H]2CCN(C(=O)NC)CC[C@H]2S1(=O)=O`, the cytotoxicity at 10 µM stood at 4%.

For the molecule `CC(C)n1[nH]c(=O)c2c1NC(=O)CC2c1ccc(C#N)cc1` (configuration not stated), the cytotoxicity at 10 µM amounted to 3.92%.

For the molecule `CC(C)(C)n1ncc2c1NC(=O)CC2c1ccc(C#N)cc1` (configuration not stated), the cytotoxicity at 10 µM was -1.26%.

For `Clc1ccc2nncc(N3CCCCC3)c2c1`, the cytotoxicity at 10 µM is -4.34%.

On to `Cc1nn(C)c2c(N3CCC(C)CC3)nc(C3CC3)nc12`, for which the cytotoxicity at 10 µM turned out to be 7.59%.

`Cn1nc(C(=O)N2CCOCC2)cc1C(=O)Nc1ncc(Cl)cc1Cl`: the cytotoxicity at 10 µM stood at 12.5%.

For `CS(=O)(=O)N1CCN(C(=O)c2cncs2)CC(C(N)=O)C1` (configuration not stated), the cytotoxicity at 10 µM came to 2.9%.

With `CC(=O)Nc1ccc(CCC2(NC(=O)C3CCCO3)CCCCC2)cn1` (configuration not stated), the cytotoxicity at 10 µM is 1.6%.

Take `Nc1nccnc1CC1CCCN(Cc2cccc3[nH]ccc23)C1` (configuration not stated): the cytotoxicity at 10 µM amounted to 0.994%.

Take `O=C(NCCNC1CCCC1)c1cccs1`: the cytotoxicity at 10 µM was -0.579%.

In the case of `Fc1ccccc1-c1nccnc1C1CCCNC1` (configuration not stated), the cytotoxicity at 10 µM is -25.7%.

`COCCN1CCCC(Cc2ccc(N3CCOCC3)nn2)C1` (configuration not stated): the cytotoxicity at 10 µM is -17.9%.

In the case of `Cc1ccc(-c2cc(N)c(=O)n(C(C)C(=O)NCC3CCCCC3)n2)s1` (configuration not stated), the cytotoxicity at 10 µM is -13.9%.

In the case of `Cc1noc(C)c1-c1cncc(C2CCCN2Cc2cc[nH]n2)n1` (configuration not stated), the cytotoxicity at 10 µM was determined as 13%.

With `CS(=O)(=O)c1ccc(NC(=O)NCc2ccc(F)cc2)cn1`, the cytotoxicity at 10 µM was 15.4%.

Turning to `CCOc1ccc(NC(=O)c2oc(CC)cc2C)cc1CO`, the cytotoxicity at 10 µM was 2.05%.

With `Cc1cccc(-c2ccc(C(=O)N3CCN(C(C)C)CC3)c(=O)[nH]2)c1`, the cytotoxicity at 10 µM was -3.27%.

Regarding `COCCS(=O)(=O)N(Cc1ccsc1)c1ccccc1`, the cytotoxicity at 10 µM is -4.76%.

With `CN(C)c1ncccc1N(C)C(=O)Cn1cc(-c2ccccc2)nn1`, the cytotoxicity at 10 µM was -2.2%.

On to `CC(Oc1ccc(C(=O)NCCNS(C)(=O)=O)cn1)c1ccccc1` (configuration not stated), for which the cytotoxicity at 10 µM came out at 7.44%.

For the molecule `O=C(CCc1ccc(C(F)(F)F)cc1)N1CCCS1(=O)=O`, the cytotoxicity at 10 µM was found to be 4.37%.

With `CC(C)COc1cncc(N2CCCN(CC(F)(F)F)CC2)n1`, the cytotoxicity at 10 µM was found to be 4.29%.

For `O=C(c1ccoc1)N(Cc1ccccn1)C1CC1`, the cytotoxicity at 10 µM was -15%.

Turning to `Cc1nnc2n1CCN(C(=O)c1ccn(-c3cccc(F)c3)n1)C2`, the cytotoxicity at 10 µM is -144%.

For `CCc1nnc2n1CCN(C(=O)c1cn(-c3ccccc3)nn1)C2`, the cytotoxicity at 10 µM is -141%.

In the case of `OCC1CCCN1c1cc(NCCc2nccs2)ncn1` (configuration not stated), the cytotoxicity at 10 µM came to 4.58%.

With `CSCC(C)N(C)C(=O)c1nn(-c2ccc(F)cc2C)cc1O` (configuration not stated), the cytotoxicity at 10 µM was 0.618%.

Regarding `CN1CCC(N(C)C(=O)CSc2ccc(F)c(F)c2)C1=O` (configuration not stated), the cytotoxicity at 10 µM was -5.89%.

For `Cc1cnn(C2CCCN(C(=O)c3c(C)oc(C)c3C)C2)c1` (configuration not stated), the cytotoxicity at 10 µM worked out at 2.56%.

For `Cc1n[nH]c(C(=O)N2CCCC(C)CC2)c1Br` (configuration not stated), the cytotoxicity at 10 µM is -1.74%.

Turning to `Cc1ccc(CNC(=O)NC(C)CCS(C)(=O)=O)cc1F` (configuration not stated), the cytotoxicity at 10 µM was -146%.

Take `Cc1cc(NCc2cccc(C#N)c2)ccc1C(N)=O`: the cytotoxicity at 10 µM was 10.1%.

`CCCn1cc(NC(=O)c2cccc3cccnc23)ccc1=O`: the cytotoxicity at 10 µM was -4.73%.

For `COc1ccc(C)cc1NS(=O)(=O)c1ccc(CCNC(C)=O)s1`, the cytotoxicity at 10 µM is 0.549%.

Regarding `NC(=O)C1CCCN1Cc1ccccc1NC(=O)Cc1cccc(F)c1` (configuration not stated), the cytotoxicity at 10 µM amounted to 7.31%.

Turning to `CCOCc1nnc(NCc2cccnc2)o1`, the cytotoxicity at 10 µM was found to be 10.9%.

In the case of `CC(O)CN1CCN(C(=O)c2cnn(-c3ccccc3F)c2)CC1` (configuration not stated), the cytotoxicity at 10 µM is -6.81%.

Take `CC(C)(C)C(=O)NCCC(=O)NC(C)(C)c1ccc2c(c1)OCCO2`: the cytotoxicity at 10 µM is -1.22%.

Consider `CC(C)Oc1ccc(CN2CCC(Cc3nnc(CO)n3C)CC2)cc1`, for which the cytotoxicity at 10 µM was 1.24%.

For the molecule `O=C(NCCSc1ccccc1)[C@H]1CNC[C@@H](C(=O)N2CCOCC2)C1`, the cytotoxicity at 10 µM is -3.03%.

On to `CCOc1ccccc1C(C(=O)O)N(C)Cc1nnc(C)o1` (configuration not stated), for which the cytotoxicity at 10 µM is -9.77%.

Take `CCN1CCC(NN2CCN(C)CC2)CC1`: the cytotoxicity at 10 µM amounted to 0.935%.

As for `O=C1CCC2(CCOC2)CN1CCCOc1cccnc1` (configuration not stated), the cytotoxicity at 10 µM is -16.1%.

In the case of `CCCc1ccc(CN2CCC3(CCC(=O)N(CCO)C3)CC2)o1`, the cytotoxicity at 10 µM is -6.29%.

With `Cc1ccc(Cl)c(C(C(=O)O)N(C)Cc2cnn(C)c2)c1` (configuration not stated), the cytotoxicity at 10 µM was -11%.

Regarding `O=C(c1cnc2ccccn12)N1CCCC(c2ccn[nH]2)C1` (configuration not stated), the cytotoxicity at 10 µM was -5.28%.

For `COCCN1CCC(CN(C)c2ncnc3c2c(C)nn3C)C1` (configuration not stated), the cytotoxicity at 10 µM is -5.16%.

On to `CN(Cc1ccccc1Cl)C(=O)c1cc(CN2CCC(O)CC2)on1`, for which the cytotoxicity at 10 µM was determined as 0.0227%.

Take `Cc1ccc2nc(C3CCCN3Cc3nnc(C)s3)[nH]c2c1` (configuration not stated): the cytotoxicity at 10 µM was -2.82%.

Regarding `Cc1oc(C(=O)O)cc1S(=O)(=O)Nc1cc(Br)ccc1F`, the cytotoxicity at 10 µM was -3.46%.

`Cc1noc(NC(=O)c2ccc(C#N)cc2)n1`: the cytotoxicity at 10 µM is -5.32%.

With `CNc1nc(CNC(=O)Nc2cccc(CN(C)C)c2)cs1`, the cytotoxicity at 10 µM is -8.04%.

For `NC(=O)C1CCN(C(=O)c2ccn(-c3cccc(Cl)c3)n2)C1` (configuration not stated), the cytotoxicity at 10 µM is -0.433%.

In the case of `Cc1ccc(C(=O)NS(=O)(=O)c2cc(F)ccc2F)c(=O)[nH]1`, the cytotoxicity at 10 µM was -1.73%.

Take `COCc1ccccc1CNC(=O)CN1CCCC1c1noc(C)n1` (configuration not stated): the cytotoxicity at 10 µM is 1.13%.

As to `Cc1nc(CCNCc2c(C)nn(C)c2N2CCOCC2)cs1`, the cytotoxicity at 10 µM is -11.5%.

Regarding `COc1c(C)cnc(CN2CCCC(Cn3nc(C)nc3C)C2)c1C` (configuration not stated), the cytotoxicity at 10 µM turned out to be 2.37%.

For the molecule `Cc1n[nH]c(C2CN(C(=O)c3cc4c(s3)CCCC4)CCO2)n1` (configuration not stated), the cytotoxicity at 10 µM was -14.9%.

`Cc1cc(C(=O)N2CCN(Cc3ccsc3)CC2)c(C)n1C1CC1`: the cytotoxicity at 10 µM was -1.94%.

On to `Cc1ccc(CNC(=O)CN2CCCCC2Cn2cncn2)s1` (configuration not stated), for which the cytotoxicity at 10 µM amounted to 1.8%.

As to `Cn1cnc2c1CCN(CCCS(=O)(=O)c1ccccc1)C2`, the cytotoxicity at 10 µM was -7.54%.

Turning to `Cc1cnn(CC2CN(CCc3cccs3)CCO2)c1` (configuration not stated), the cytotoxicity at 10 µM was -14.2%.

Turning to `Cc1cc(C)n(CC2CN(CC(=O)NCc3ccccn3)CCO2)n1` (configuration not stated), the cytotoxicity at 10 µM was -5.07%.

`Cc1cnn(C2CN(Cc3nc(-c4ccco4)no3)C2)c1`: the cytotoxicity at 10 µM is -14.6%.

Consider `Cc1n[nH]c(C)c1C1COCCN1C(=O)c1ccccc1` (configuration not stated), for which the cytotoxicity at 10 µM is -3.94%.

In the case of `O=C(COc1ccc(C(F)(F)F)cc1)NS(=O)(=O)c1cccnc1`, the cytotoxicity at 10 µM is -7.44%.

Consider `Cn1cc(-c2nc(CN3CCN(CCO)CC3)cs2)cn1`, for which the cytotoxicity at 10 µM was -2.66%.

As to `Cc1cnn(CC2CCCCN2CCn2cncn2)c1` (configuration not stated), the cytotoxicity at 10 µM was determined as 6.26%.

Take `Cn1ccc(C(=O)NCc2ccc(N3CCCC3)nc2)cc1=O`: the cytotoxicity at 10 µM was 0.12%.

In the case of `Fc1cccc(-c2nc(CN3CCOC(Cn4cccn4)C3)co2)c1` (configuration not stated), the cytotoxicity at 10 µM was -5.6%.

Take `c1ccc(-n2ncc(CN3CCCC3Cn3cccn3)n2)cc1` (configuration not stated): the cytotoxicity at 10 µM was -2.73%.

With `COc1ccc(C(=O)N(C)Cc2nnc3ccccn23)c(OC)c1`, the cytotoxicity at 10 µM is -3.03%.

As for `CNC(=O)c1ccc(CN2CCC(N(C)Cc3noc(C)n3)C2)cc1` (configuration not stated), the cytotoxicity at 10 µM turned out to be 5.56%.

As to `CNCc1ccc(OCc2ccc3c(c2)OCCO3)cc1`, the cytotoxicity at 10 µM came to 1.61%.

As to `CCNC(=O)[C@@H]1CCCN1[C@@H](C(=O)NC)c1ccccc1`, the cytotoxicity at 10 µM was determined as 7.77%.

As for `Cn1nc(C2CCCN(Cc3cccs3)C2)c2nccnc21` (configuration not stated), the cytotoxicity at 10 µM is 4.2%.

With `COc1ncnc2c1CCN(Cc1cccs1)CC2`, the cytotoxicity at 10 µM is 8.55%.

In the case of `Cc1csc(CN2CC[C@H]3C[C@H](c4nc(C)no4)O[C@@H]3C2)n1`, the cytotoxicity at 10 µM is -3.35%.

`CCc1ncnc2c1CCN(C(=O)c1ccccn1)CC2`: the cytotoxicity at 10 µM is 2.43%.

For `Cc1ccc(NC(=O)c2nc3c(s2)CCCN3C(=O)C2CC2)cn1`, the cytotoxicity at 10 µM amounted to 10.5%.

Turning to `O=C([C@H]1CC[C@@H]2[C@@H](CCN2Cc2nccs2)O1)N1CCOCC1`, the cytotoxicity at 10 µM was -0.891%.

`CNC(=O)[C@@H](c1ccccc1)N1CCC[C@H]1C(=O)NCc1cccnc1`: the cytotoxicity at 10 µM was found to be 2.38%.

For `CC(=O)N1CC(=O)N(c2ccccc2)CC12CCN(Cc1nccs1)C2` (configuration not stated), the cytotoxicity at 10 µM is -2.23%.

`COCCOCC1(CNCc2ccc(OC)cc2)C[C@@H](O)[C@@H](O)C1` (some centres not stated): the cytotoxicity at 10 µM was -7.46%.

Take `Cc1cc(C(=O)NC2CCC3(CCC(=O)N3CC3CC3)CC2)no1` (configuration not stated): the cytotoxicity at 10 µM was -0.39%.
